From ChEMBL document CHEMBL5126625, “Discovery of AZD4831, a Mechanism-Based Irreversible Inhibitor of Myeloperoxidase, As a Potential Treatment for Heart Failure with Preserved Ejection Fraction” (J Med Chem, 2022)
Converted amounts (≈) assume the structure as drawn.

Legend:
Myeloperoxidase [1] = molecular target: T1, Myeloperoxidase (Homo sapiens, UniProt P05164); test: Inhibition of MPO (unknown origin) measured after 15 mins in presence of H2O2 by chemiluminescence assay
T1 sequence (P05164 whole entry): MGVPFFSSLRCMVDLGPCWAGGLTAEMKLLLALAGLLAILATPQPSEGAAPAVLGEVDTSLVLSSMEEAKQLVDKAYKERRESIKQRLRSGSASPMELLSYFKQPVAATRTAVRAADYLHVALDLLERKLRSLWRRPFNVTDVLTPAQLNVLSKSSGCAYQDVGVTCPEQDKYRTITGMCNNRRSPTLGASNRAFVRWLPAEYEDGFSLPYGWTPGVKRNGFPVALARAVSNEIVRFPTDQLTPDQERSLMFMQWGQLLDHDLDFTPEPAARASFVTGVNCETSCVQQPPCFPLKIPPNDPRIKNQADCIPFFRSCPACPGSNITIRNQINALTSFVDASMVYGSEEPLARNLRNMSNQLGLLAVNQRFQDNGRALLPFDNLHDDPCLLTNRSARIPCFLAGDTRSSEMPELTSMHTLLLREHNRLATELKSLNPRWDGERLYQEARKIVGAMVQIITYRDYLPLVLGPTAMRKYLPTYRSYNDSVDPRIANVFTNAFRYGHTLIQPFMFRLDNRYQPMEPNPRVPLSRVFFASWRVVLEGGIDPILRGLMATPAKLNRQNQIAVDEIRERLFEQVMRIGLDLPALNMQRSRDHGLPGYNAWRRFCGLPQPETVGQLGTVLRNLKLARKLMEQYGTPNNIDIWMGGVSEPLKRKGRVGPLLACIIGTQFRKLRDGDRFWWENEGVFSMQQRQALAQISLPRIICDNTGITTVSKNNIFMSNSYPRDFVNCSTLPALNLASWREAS

Myeloperoxidase [2] = molecular target: T1, Myeloperoxidase; test: Inhibition of MPO in human HL-60 cells measured after 15 mins in presence of H2O2 by chemiluminescence assay; type: cell-based
Thyroid peroxidase = molecular target: T2, Thyroid peroxidase (Homo sapiens, UniProt P07202); test: Inhibition of human recombinant TPO (1 to 839 residues) expressed in baculovirus-infected insect cells measured after 15 mins in presence of H2O2 by chemiluminescence assay
T2 sequence (P07202 whole entry): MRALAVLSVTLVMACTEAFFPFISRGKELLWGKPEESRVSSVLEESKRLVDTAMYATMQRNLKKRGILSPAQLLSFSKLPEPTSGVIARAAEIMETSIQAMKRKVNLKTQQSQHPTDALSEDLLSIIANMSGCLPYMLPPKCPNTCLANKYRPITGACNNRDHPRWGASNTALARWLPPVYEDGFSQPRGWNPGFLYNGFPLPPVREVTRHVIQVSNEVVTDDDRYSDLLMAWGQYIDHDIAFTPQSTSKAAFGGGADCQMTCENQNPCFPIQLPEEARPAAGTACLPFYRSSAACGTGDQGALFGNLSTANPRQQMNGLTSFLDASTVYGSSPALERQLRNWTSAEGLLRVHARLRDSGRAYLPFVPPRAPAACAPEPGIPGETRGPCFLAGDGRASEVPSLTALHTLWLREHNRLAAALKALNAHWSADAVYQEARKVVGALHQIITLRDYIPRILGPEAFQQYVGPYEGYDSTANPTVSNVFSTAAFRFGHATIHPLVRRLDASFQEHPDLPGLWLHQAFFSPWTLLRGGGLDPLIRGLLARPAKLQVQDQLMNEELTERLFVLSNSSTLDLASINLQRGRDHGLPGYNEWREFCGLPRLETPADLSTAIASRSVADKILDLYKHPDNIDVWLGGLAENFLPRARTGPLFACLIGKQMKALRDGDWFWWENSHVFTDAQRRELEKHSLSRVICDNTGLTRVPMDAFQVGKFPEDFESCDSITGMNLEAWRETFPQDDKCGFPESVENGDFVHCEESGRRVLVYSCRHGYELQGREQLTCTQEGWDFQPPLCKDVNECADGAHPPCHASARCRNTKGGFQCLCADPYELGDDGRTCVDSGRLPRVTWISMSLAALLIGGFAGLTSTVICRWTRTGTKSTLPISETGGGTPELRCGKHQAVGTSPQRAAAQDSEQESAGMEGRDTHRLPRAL
How it was run: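 IC50 determined against purified enzyme in an in vitro chemiluminescent assay.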

[3] = Lipophilicity, log D of the compound; conditions: octanol/water
[4] = Apparent permeability of the compound across apical to basolateral side in human Caco-2 cells at 10 uM by LC-MS/MS analysis
[5] = Oral bioavailability in Wistar Han rat measured up to 24 hrs by LC-MS/MS analysis; type: ADME, organism-based; conditions: in vivo
[6] = Oral bioavailability in Beagle dog measured up to 24 hrs by LC-MS/MS analysis; type: ADME, organism-based, Canis lupus familiaris; conditions: in vivo
[7] = molecular target: Voltage-gated inwardly rectifying potassium channel KCNH2 (Homo sapiens, UniProt Q12809)
Sequence of Voltage-gated inwardly rectifying potassium channel KCNH2 (Q12809 whole entry): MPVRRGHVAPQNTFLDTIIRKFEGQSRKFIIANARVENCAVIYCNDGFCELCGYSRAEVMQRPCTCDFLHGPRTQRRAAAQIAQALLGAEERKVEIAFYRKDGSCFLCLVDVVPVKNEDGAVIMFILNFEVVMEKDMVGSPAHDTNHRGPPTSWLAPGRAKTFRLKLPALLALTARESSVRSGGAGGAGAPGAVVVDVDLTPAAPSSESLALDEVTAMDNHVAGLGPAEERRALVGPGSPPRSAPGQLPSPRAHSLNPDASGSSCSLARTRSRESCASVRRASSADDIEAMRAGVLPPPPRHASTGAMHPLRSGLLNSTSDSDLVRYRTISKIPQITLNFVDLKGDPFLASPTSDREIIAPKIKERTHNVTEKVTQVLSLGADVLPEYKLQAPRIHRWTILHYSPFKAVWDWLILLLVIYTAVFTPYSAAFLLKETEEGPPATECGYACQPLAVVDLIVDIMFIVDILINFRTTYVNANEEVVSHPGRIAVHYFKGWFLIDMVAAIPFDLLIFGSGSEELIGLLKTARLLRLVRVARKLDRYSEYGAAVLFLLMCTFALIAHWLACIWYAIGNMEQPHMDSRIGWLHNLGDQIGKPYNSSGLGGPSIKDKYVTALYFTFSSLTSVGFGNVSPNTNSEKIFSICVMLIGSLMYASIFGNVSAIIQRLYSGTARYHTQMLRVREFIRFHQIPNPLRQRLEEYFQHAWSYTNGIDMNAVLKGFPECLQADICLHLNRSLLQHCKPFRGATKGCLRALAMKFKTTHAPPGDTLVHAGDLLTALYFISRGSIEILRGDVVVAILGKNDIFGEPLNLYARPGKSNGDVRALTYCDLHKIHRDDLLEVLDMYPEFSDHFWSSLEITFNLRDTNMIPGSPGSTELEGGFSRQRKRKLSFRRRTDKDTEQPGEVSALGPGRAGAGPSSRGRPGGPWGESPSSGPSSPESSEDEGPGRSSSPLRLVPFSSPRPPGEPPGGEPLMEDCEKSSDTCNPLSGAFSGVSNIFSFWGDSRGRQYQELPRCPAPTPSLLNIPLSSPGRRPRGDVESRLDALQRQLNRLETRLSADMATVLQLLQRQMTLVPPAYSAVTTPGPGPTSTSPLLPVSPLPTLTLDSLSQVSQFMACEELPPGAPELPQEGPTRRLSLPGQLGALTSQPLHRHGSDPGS

Cytochrome P450 3A4 = Cytochrome P450 3A4 (Homo sapiens, UniProt P08684)
Sequence of Cytochrome P450 3A4 (P08684 whole entry): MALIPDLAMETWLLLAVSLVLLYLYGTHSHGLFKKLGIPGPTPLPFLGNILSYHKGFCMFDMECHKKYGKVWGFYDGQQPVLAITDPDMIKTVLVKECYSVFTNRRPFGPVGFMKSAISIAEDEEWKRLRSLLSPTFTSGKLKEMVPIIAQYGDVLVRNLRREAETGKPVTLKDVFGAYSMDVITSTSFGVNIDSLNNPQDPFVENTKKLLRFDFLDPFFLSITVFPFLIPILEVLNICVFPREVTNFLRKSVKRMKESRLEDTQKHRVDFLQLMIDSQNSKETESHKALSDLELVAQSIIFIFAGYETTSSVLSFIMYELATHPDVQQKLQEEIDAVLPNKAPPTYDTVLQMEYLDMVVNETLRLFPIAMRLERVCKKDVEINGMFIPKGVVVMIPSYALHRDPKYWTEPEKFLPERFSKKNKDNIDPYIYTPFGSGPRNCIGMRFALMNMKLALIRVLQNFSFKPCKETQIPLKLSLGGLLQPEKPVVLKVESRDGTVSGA

physchem = conditions: phosphate buffer, pH 7.4
[8] = Drug uptake in human liver microsomes assessed as covalent binding at 10 uM incubated for 60 mins by LC/MS analysis; type: ADME, Microsome; conditions: 1 h
How it was run: (§1)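 Human liver microsomes incubated with the [14C]-labelled compound to measure covalent binding to microsomal protein.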

[9] = Drug uptake in human liver microsomes assessed as covalent binding at 10 uM incubated for 60 mins in presence of NADPH by LC/MS analysis; type: ADME, Microsome; conditions: 1 h; how it was run: as §1
[10] = Drug uptake in heat-inactivated human liver microsomes assessed as covalent binding at 10 uM incubated for 60 mins by LC/MS analysis; type: ADME, Microsome; conditions: 1 h; how it was run: as §1
[11] = Drug uptake in human liver microsomes assessed as covalent binding at 10 uM incubated for 60 mins in presence of formaldehyde by LC/MS analysis; type: ADME, Microsome; conditions: 1 h
How it was run: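 Covalent binding of the [14C]-labelled compound in human liver microsome incubations with 5 mM formaldehyde added.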

[12] = Drug uptake in human hepatocytes assessed as covalent binding measured per mg protein; type: ADME, cell-based, Hepatocyte
How it was run: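 [14C]-labelled compound incubated with human hepatocytes; covalently bound radioactivity expressed as pmol per mg protein.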

Cytochrome P450 2C9 = Cytochrome P450 2C9 (Homo sapiens, UniProt P11712); test: Inhibition of human recombinant CYP2C9 using coumarin as substrate preincubated with enzyme for 10 mins followed by NADPH addition and measured after 20 to 50 mins by fluorescence based method
Sequence of Cytochrome P450 2C9 (P11712 whole entry): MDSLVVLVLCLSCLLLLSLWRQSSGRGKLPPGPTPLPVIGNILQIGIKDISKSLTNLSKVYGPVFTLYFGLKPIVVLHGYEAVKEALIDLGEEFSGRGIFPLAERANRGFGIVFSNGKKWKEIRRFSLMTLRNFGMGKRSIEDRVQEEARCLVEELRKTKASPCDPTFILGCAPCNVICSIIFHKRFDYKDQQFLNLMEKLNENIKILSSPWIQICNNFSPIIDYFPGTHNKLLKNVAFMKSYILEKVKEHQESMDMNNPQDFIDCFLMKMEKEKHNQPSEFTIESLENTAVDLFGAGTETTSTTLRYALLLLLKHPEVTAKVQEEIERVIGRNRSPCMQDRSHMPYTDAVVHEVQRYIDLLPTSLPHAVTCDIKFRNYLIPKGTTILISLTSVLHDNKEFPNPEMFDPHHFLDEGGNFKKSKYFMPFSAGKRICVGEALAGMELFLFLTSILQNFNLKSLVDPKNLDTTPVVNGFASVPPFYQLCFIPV

Cytochrome P450 2D6 = Cytochrome P450 2D6 (Homo sapiens, UniProt P10635); test: Inhibition of CYP2D6 (unknown origin) using coumarin as substrate preincubated with enzyme for 10 mins followed by NADPH addition and measured after 20 to 50 mins by fluorescence based method
Sequence of Cytochrome P450 2D6 (P10635 whole entry): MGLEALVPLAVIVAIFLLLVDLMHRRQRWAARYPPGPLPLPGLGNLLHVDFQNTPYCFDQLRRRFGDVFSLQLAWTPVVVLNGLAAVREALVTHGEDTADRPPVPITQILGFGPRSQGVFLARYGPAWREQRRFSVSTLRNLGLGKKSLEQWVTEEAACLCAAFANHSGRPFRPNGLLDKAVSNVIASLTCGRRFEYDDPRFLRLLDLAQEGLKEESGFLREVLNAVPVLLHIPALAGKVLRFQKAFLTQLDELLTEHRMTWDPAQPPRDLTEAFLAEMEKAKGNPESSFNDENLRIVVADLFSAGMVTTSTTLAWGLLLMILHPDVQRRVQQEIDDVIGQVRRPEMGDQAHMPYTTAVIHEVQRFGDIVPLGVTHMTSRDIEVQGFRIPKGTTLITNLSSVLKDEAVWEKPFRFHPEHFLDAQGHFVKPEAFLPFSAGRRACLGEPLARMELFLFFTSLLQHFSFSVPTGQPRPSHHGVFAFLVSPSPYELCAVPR

Cytochrome P450 1A2 = molecular target: T3, Cytochrome P450 1A2 (Homo sapiens, UniProt P05177); test: Inhibition of human recombinant CYP1A2 using coumarin as substrate preincubated with enzyme for 10 mins followed by NADPH addition and measured after 20 to 50 mins by fluorescence based method
T3 sequence (P05177 whole entry): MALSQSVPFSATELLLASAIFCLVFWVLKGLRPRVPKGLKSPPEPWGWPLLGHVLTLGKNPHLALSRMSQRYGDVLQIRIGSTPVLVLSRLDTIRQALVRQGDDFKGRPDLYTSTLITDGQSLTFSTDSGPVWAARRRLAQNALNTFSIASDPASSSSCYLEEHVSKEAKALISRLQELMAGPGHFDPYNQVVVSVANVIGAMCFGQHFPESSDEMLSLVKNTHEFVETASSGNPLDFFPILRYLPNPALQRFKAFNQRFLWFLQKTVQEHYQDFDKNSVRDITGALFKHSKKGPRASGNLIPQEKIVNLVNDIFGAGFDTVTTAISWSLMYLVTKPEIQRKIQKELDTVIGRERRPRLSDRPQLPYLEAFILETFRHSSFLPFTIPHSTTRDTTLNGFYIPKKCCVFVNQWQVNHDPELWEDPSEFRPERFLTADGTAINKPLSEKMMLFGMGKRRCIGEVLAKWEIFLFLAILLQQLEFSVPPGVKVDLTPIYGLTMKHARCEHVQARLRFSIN

Cytochrome P450 2C19 = Cytochrome P450 2C19 (Homo sapiens, UniProt P33261); test: Inhibition of human recombinant CYP2C19 using coumarin as substrate preincubated with enzyme for 10 mins followed by NADPH addition and measured after 20 to 50 mins by fluorescence based method
Sequence of Cytochrome P450 2C19 (P33261 whole entry): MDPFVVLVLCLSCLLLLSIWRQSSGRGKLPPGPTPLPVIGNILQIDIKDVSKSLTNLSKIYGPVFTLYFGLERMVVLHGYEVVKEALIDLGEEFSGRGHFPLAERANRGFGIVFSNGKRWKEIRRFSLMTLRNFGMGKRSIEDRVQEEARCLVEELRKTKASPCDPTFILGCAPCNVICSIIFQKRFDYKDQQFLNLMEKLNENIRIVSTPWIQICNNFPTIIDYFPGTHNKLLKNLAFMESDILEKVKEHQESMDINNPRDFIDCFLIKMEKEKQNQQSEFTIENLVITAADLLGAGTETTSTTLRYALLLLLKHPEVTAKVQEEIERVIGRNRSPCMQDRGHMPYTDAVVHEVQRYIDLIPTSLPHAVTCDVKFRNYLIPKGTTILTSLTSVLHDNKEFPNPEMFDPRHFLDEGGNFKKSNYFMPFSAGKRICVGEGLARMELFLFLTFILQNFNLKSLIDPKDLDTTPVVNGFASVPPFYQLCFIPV

[13] = Drug uptake in Lister Hooded rat liver assessed as nonextractable fraction at 4.55 umol/kg, po measured after 24 hrs by whole body autoradiography; type: ADME, organism-based; conditions: in vivo, at 4.55 µmol/kg
How it was run: (§2)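 Rats were given a single oral dose of 10 MBq/kg of the [14C]-labelled compound. Whole-body autoradiography was done 24 h post-dose on sections before and after extraction, with the nonextractable liver fraction taken from the extracted sections. Whole-body drug-related material was also measured at 7 days.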

[14] = Drug uptake in Lister Hooded rat pigmented skin at 4.55 umol/kg, po measured after 24 hrs by whole body autoradiography; type: ADME, organism-based, Skin of body; conditions: in vivo, dose 4.55 µmol/kg; how it was run: as §2
[15] = Drug uptake in Lister Hooded rat eyes at 4.55 umol/kg, po measured after 24 hrs by whole body autoradiography; type: ADME, organism-based, Eye; conditions: in vivo, dose 4.55 µmol/kg; how it was run: as §2
[16] = Drug uptake in Lister Hooded rat at 4.55 umol/kg, po measured after 7 days by whole body autoradiography; type: ADME, organism-based; conditions: in vivo, 168 h, at 4.55 µmol/kg, time 7 day; how it was run: as §2
Myeloperoxidase [17] = molecular target: T1, Myeloperoxidase; test: Displacement of benzhydroxamic acid from native state MPO (unknown origin) by 1D NMR reporter assay

| SMILES | IC50 (Myeloperoxidase [1]) [nM] | IC50 (Myeloperoxidase [2]) [nM] | IC50 (Thyroid peroxidase) [nM] | logD [3] | Papp A→B at 10 µM [4] [×10⁻⁶ cm/s] | solubility thermodynamic at 18 h (physchem) [µM] | further results |
| --- | --- | --- | --- | --- | --- | --- | --- |
| CNCc1cc(Cl)ccc1Cn1c(=S)[nH]c(=O)c2[nH]ccc21 | 15.9 | 6600 | 2100 | 1.3 | 17 | 160 (≈ 53.6 µg/mL) | bioavailability [5]: 60%; bioavailability [6]: 72%; IC50 [7]: 10000 nM; IC50 (Cytochrome P450 3A4): > 30000 nM |
| CNCc1ccc(Cl)cc1Cn1c(=S)[nH]c(=O)c2[nH]ccc21 | 27.1 | 6100 | 1900 | 1.1 | 9.6 | 210 (≈ 70.3 µg/mL) | – |
| CC(=O)NCc1cc(Cl)ccc1Cn1c(=S)[nH]c(=O)c2[nH]ccc21 | 140 | 16000 | 1400 | 2 | 11 | 3.3 (≈ 1.2 µg/mL) | – |
| C[C@H](N)c1cc(Cl)ccc1Cn1c(=S)[nH]c(=O)c2[nH]ccc21 | – | – | 1100 | 1.4 | 10 | 850 (≈ 285 µg/mL) | – |
| CNCc1c(Cl)cccc1Cn1c(=S)[nH]c(=O)c2[nH]ccc21 | 39.3 | 9400 | 4200 | 1.3 | 19 | 150 (≈ 50.2 µg/mL) | – |
| NCc1cc(Cl)ccc1Cn1c2cc[nH]c2c(=O)[nH][14c]1=S | – | – | – | – | – | – | Drug uptake [8]: Active; Drug uptake [9]: Active; Drug uptake [10]: Active; Drug uptake [11]: Active; Drug uptake [12]: 95 pmol |
| O=c1[nH]c(=S)n(Cc2ccc(F)cc2)c2nc[nH]c12 | – | – | 590 | – | – | – | – |
| NCc1cc(Cl)ccc1Cn1c(=S)[nH]c(=O)c2[nH]ccc21 | – | – | 1300 | 1.2 | 6 | 42 (≈ 13.5 µg/mL) | IC50 (Cytochrome P450 2C9): > 30000 nM; IC50 (Cytochrome P450 2D6): > 30000 nM; IC50 (Cytochrome P450 1A2): > 30000 nM; IC50 (Cytochrome P450 2C19): > 30000 nM; bioavailability [5]: 68%; bioavailability [6]: 45%; IC50 [7]: > 40000 nM; IC50 (Cytochrome P450 3A4): 19000 nM |
| C[C@@H](N)c1cc(Cl)ccc1Cn1c2cc[nH]c2c(=O)[nH][14c]1=S | – | – | – | – | – | – | Drug uptake [13]: < 0.2%; Drug uptake [14]: Active; Drug uptake [15]: Active; Drug uptake [16]: 0.1% |
| C[C@@H](N)c1cc(Cl)ccc1Cn1c(=S)[nH]c(=O)c2[nH]cnc21 | – | – | 770 | – | – | – | – |
| O=c1[nH]c(=S)n(C[C@H]2CCCO2)c2nc[nH]c12 | 279 | 29000 | 2400 | – | – | – | Kd (Myeloperoxidase [17]): 63100 nM |
| O=c1[nH]c(=S)n(Cc2ccccc2CN2CCC2)c2cc[nH]c12 | 15.1 | 6600 | 1500 | 1 | 19 | 930 (≈ 304 µg/mL) | – |
| CN[C@H](C)c1cc(Cl)ccc1Cn1c(=S)[nH]c(=O)c2[nH]ccc21 (racemic) | 12.7 | 4600 | 1100 | 1.5 | 19 | 190 (≈ 66.3 µg/mL) | – |
| CC(C)NCc1ccccc1Cn1c(=S)[nH]c(=O)c2[nH]ccc21 | 30.9 | 13000 | 8100 | 0.9 | 12 | 140 (≈ 46 µg/mL) | – |
| NC(c1ccccc1)c1ccccc1Cn1c(=S)[nH]c(=O)c2[nH]ccc21 (stereo not drawn) | – | – | 1390 | 1.7 | 18 | 8.3 (≈ 3.01 µg/mL) | – |
| COc1ccc(Cl)cc1-c1cc(=O)[nH]c(=S)n1CC(N)=O [PF-06282999] | – | – | 990 | – | – | – | – |
| CC(C)NCc1ccccc1Cn1c(=S)[nH]c(=O)c2[nH]cnc21 | 38.6 | 80000 | 4200 | 0.3 | 0.89 | 18 (≈ 5.93 µg/mL) | – |
